Measured values of several laboratories.
Compare with care: the assays were run in different laboratories.
Read-out: binding
ERBB2: Receptor tyrosine-protein kinase erbB-2 (ERBB2, Homo sapiens, UniProt P04626)

SMILES	target	test	conditions	Kd [µM]
O=C1Nc2ccccc2C1=O	Parkinson disease protein 7 (PARK7, Homo sapiens, UniProt Q99497)	SPR		2
Cc1cc2nc3c(=O)[nH]c(=O)nc-3n(C[C@H](O)[C@H](O)[C@H](O)COP(=O)(O)OP(=O)(O)OC[C@H]3O[C@@H](n4cnc5c(N)ncnc54)[C@H](O)[C@@H]3O)c2cc1C	CPEB4 (Homo sapiens, UniProt Q17RY0)		lysate	0.005
CC#CC(=O)N1CC[C@@H](n2cc(-c3ccc(Oc4c(F)cccc4F)cc3)c3c(N)n[nH]c(=O)c32)C1	ERBB2	competition with immobilised ligand		> 3
O=C(O)c1cc(O)c2c(c1)C(=O)c1cccc(O)c1C2=O	Oxysterols receptor LXR-alpha (NR1H3, Homo sapiens, UniProt Q13133)	SPR		46.7
O=c1cccccc1O	Carbonic anhydrase 2 (CA2, Homo sapiens, UniProt P00918)	ITC		1680
N#CC1(c2ccc(NC(=O)c3cccnc3NCc3ccncc3)cc2)CCCC1	AMP-activated protein kinase (AMPK) alpha-1/beta-1/gamma-1 (PRKAG1/PRKAA1/PRKAB1, Homo sapiens, UniProt P54619+Q13131+Q9Y478)	SPR		2.49
CC(C)C[C@H](NC(=O)[C@H](CO)NC(=O)[C@H](Cc1ccc(O)cc1)NC(=O)[C@H](CS)NC(=O)[C@H](CS)NC(=O)[C@@H](N)CCCCN)C(=O)O	ERBB2	fluorescence	pH 7.4	0.18
CC(C)C[C@H](NC(=O)[C@H](C)NC(=O)[C@@H](NC(=O)[C@H](CCCCN)NC(=O)[C@H](CC(=O)O)NC(=O)[C@H](Cc1ccc(OP(=O)(O)O)cc1)NC(=O)[C@H](C)NC(=O)[C@H](CC(N)=O)NC(=O)[C@@H]1CCCN1C(=O)[C@@H](NC(=O)[C@H](CCCNC(=N)N)NC(=O)[C@H](CCCCN)NC(=O)CCCCCNC(=O)CCCC[C@@H]1SC[C@@H]2NC(=O)N[C@@H]21)C(C)C)[C@@H](C)O)C(=O)N[C@@H](C)C(=O)N[C@@H](CC(C)C)C(=O)N[C@@H](CCC(=O)O)C(=O)O	Tyrosine-protein kinase ABL1, SH2 (ABL1, Homo sapiens, UniProt P00519)	ITC		85.5
Cc1cnc(-c2ccc(-c3ccc(NC(=O)Nc4c(F)cc(F)cc4F)cc3F)c3c2C(=O)NC3)[nH]1	Tyrosine-protein kinase ITK/TSK (ITK, Homo sapiens, UniProt Q08881)	competition with immobilised ligand		0.0059
Cc1cc(Nc2cc3ncccc3c(N[C@@H]3C[C@H]4CC[C@@H](C3)N4CCC#N)n2)n[nH]1	Mitogen-activated protein kinase kinase kinase 2 (MAP3K2, Homo sapiens, UniProt Q9Y2U5)	competition with immobilised ligand		0.019
COc1cc(Nc2ncc3c(n2)-c2ccc(Cl)cc2C(c2c(F)cccc2OC)=NC3)ccc1C(=O)O	Protein-tyrosine kinase 2-beta (PTK2B, Homo sapiens, UniProt Q14289)		lysate	2.99
FC(F)(F)c1n[nH]cc1-c1nc2ccc3[nH]ncc3c2c2c1CCCC2	Tyrosine-protein kinase ABL1, phosphorylated (ABL1, Homo sapiens, UniProt P00519)	competition with immobilised ligand		7.2
